# Laboratory results published in ChEMBL document CHEMBL3877241 (J Med Chem, 2016).
# What was measured:
# [1] = target: Tyrosine-protein kinase JAK2 (Homo sapiens, UniProt O60674); test: Inhibition of JAK2 (unknown origin) preincubated for 20 mins followed by [33P]ATP addition measured after 120 mins by Hotspot assay
# Histone deacetylase 2 = Histone deacetylase 2 (Homo sapiens, UniProt Q92769); test: (§1) Inhibition of full length human recombinant C-terminal GST-tagged HDAC2 (1 to 488 residues) expressed in insect cells preincubated with enzyme followed by fluorogenic Arg-His-Lys-Lys(Ac)-AMC substrate addition measured after 2 hrs by fluorescence assay
# [2] = target: Histone deacetylase 3/Nuclear receptor corepressor 2 (HDAC3/NCoR2) (Homo sapiens, UniProt O15379); test: as §1, with “His-tagged HDAC3” for “GST-tagged HDAC2”, “428 residues)/N-terminal GST-tagged NCOR2 (395 to 489” for “488”
# [3] = target: Histone deacetylase 7 (Homo sapiens) (UniProt Q8WUI4); test: Inhibition of human recombinant N-terminal GST-tagged HDAC7 (518 to 991 residues) expressed in insect cells at 10 uM preincubated with enzyme followed by […] addition measured after 2 hrs by fluorescence assay relative to control
# Outline: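 HDAC enzyme in Tris-HCl pH 8.0 buffer with NaCl, KCl and MgCl2 was pre-incubated with compound from DMSO. Substrate was then added and the reaction ran 2 h at 30 °C. It was stopped with developer containing trichostatin A, and fluorescence (Ex/Em 360/460 nm) was read at plateau. Single test concentration 10 µM.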
# [4] = target: Histone deacetylase 9 (Homo sapiens) (UniProt Q9UKV0); test: Inhibition of HDAC9 (unknown origin) at 10 uM preincubated with enzyme followed by acetyl-Lys(trifluoroacetyl)-AMC substrate addition measured after 2 hrs by fluorescence assay relative to control
# Sequence of Histone deacetylase 9 (Homo sapiens) (Q9UKV0 whole entry, canonical isoform): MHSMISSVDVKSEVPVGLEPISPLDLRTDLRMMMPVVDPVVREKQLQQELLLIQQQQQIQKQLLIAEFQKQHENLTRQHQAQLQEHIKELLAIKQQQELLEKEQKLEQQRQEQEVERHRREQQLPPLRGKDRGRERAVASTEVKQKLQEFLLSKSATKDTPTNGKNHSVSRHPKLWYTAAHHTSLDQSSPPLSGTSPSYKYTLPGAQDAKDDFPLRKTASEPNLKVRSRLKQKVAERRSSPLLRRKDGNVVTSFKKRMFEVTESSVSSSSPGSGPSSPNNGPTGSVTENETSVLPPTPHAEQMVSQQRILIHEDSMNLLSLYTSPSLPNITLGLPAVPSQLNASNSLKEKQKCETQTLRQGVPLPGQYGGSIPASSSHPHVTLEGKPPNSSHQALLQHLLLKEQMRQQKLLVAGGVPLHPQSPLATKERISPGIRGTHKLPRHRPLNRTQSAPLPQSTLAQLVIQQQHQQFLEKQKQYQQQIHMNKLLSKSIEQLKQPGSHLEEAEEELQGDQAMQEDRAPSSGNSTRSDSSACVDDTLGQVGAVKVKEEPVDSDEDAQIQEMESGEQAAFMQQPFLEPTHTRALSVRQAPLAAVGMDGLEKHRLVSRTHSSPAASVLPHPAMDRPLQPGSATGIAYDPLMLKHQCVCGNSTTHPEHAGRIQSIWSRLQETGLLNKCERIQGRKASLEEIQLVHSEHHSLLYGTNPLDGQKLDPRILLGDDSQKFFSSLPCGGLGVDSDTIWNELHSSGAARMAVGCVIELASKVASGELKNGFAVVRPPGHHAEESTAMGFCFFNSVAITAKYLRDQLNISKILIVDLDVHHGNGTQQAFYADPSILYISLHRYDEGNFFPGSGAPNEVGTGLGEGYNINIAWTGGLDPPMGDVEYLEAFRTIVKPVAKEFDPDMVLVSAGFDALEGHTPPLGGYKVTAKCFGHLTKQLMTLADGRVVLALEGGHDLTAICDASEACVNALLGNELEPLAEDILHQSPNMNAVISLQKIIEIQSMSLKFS
# Outline: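 Fluorogenic HDAC assay in 50 mM Tris-HCl pH 8.0, 137 mM NaCl, 2.7 mM KCl, 1 mM MgCl2. Enzyme pre-incubated with compound delivered in DMSO. Substrate then added: Arg-His-Lys(Ac) at 50 μM for most isoforms, or acetyl-Lys(trifluoroacetyl)-AMC for class IIa. Incubated 2 h at 30 °C, stopped with developer plus trichostatin A, read at Ex/Em 360/460 nm at endpoint. IC50 from 10-dose curves.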
# Histone deacetylase 11 = Histone deacetylase 11 (Homo sapiens, UniProt Q96DB2); test: Inhibition of human recombinant N-terminal His-tagged HDAC11 (1 to 347 residues) expressed in baculovirus infected insect cells preincubated with enzyme followed by fluorogenic Arg-His-Lys-Lys(Ac)-AMC substrate addition measured after 2 hrs by fluorescence assay relative to control
# Sequence of Histone deacetylase 11 (Q96DB2 whole entry, the tested form may be a part): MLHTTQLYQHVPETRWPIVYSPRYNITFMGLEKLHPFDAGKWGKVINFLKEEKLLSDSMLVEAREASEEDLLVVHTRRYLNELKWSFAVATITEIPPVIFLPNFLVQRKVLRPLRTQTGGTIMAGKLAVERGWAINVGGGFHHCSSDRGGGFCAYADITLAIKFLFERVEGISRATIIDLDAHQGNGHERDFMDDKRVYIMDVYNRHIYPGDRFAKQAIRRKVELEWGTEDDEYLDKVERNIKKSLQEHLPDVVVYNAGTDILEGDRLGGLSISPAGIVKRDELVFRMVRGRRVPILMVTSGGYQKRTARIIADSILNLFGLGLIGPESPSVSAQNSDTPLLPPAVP
# [5] = target: Non-receptor tyrosine-protein kinase TYK2 (Homo sapiens, UniProt P29597); test: Inhibition of human TYK2 (V877 to C1187 residues) expressed in mammalian expression system assessed as residual activity at 100 nM by KINOMEScan assay relative to control
# Outline: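 DiscoveRx competition-binding panel of 97 kinases, measuring binding to the kinase ATP site rather than catalytic turnover. The test compound was run at a single 100 nM concentration. Results are given as % of control binding.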
# [6] = target: T1, Mitogen-activated protein kinase 8 (Homo sapiens, UniProt P45983); test: Inhibition of full length human MAPK8 (M1 to Q384 residues) expressed in mammalian expression system assessed as residual activity at 100 nM by KINOMEScan assay relative to control
# T1 sequence (P45983 whole entry, the tested form may be a part): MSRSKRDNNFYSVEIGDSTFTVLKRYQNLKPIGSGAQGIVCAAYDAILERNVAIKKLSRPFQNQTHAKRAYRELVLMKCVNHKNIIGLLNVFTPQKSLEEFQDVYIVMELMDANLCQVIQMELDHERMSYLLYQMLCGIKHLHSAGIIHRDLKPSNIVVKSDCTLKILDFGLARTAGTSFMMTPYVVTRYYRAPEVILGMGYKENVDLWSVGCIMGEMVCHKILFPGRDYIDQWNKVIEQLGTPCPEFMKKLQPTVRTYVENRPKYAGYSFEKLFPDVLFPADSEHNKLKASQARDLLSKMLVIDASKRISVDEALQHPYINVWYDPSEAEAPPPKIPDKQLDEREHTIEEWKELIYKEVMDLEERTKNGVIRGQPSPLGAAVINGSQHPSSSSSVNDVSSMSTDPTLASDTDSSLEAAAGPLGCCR
# Outline: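 DiscoveRx KINOMEscan competition binding against ATP sites in a 97-kinase panel, with compound at 100 nM. Binding reported as % of control.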
# [7] = Antiproliferative activity against human MDA-MB-231 cells after 72 hrs by MTT assay; type: functional, cell-based; details: MDA-MB-231, 72 h
# [8] = target: Tyrosine-protein kinase JAK3 (Homo sapiens, UniProt P52333); test: Inhibition of human JAK3 JH1 catalytic domain (I781 to S1124 residues) expressed in mammalian expression system by KINOMEScan assay
# Sequence of Tyrosine-protein kinase JAK3 (P52333 whole entry, the tested form may be a part): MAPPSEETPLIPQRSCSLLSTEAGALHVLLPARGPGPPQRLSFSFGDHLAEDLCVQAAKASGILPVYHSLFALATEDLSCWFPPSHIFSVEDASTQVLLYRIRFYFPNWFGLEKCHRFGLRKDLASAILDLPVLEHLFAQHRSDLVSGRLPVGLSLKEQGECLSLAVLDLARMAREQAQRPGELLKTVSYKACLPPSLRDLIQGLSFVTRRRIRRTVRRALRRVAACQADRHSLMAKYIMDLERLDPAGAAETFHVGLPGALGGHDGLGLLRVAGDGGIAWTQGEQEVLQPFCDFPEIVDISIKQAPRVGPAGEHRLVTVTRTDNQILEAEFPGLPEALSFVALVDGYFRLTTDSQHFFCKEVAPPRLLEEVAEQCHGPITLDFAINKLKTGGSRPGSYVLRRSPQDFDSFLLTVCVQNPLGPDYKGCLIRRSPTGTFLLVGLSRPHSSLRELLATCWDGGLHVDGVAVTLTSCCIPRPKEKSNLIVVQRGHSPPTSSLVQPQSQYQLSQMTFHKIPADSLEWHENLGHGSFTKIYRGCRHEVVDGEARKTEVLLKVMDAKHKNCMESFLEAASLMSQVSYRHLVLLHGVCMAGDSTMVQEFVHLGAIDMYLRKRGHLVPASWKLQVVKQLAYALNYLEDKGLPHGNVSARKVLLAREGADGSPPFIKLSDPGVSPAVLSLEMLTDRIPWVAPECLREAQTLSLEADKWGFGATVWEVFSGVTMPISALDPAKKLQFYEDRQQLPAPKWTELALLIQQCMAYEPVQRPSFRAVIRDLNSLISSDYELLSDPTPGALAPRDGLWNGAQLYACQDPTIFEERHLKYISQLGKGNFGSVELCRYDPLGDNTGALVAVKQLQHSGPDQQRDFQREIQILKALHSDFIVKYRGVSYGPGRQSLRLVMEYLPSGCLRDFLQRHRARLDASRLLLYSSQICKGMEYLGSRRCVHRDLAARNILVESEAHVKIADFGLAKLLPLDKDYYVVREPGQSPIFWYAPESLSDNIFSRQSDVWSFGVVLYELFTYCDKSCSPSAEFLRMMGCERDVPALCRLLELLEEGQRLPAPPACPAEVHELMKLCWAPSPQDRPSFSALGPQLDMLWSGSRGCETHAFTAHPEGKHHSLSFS
# [9] = target: Mast/stem cell growth factor receptor Kit (Homo sapiens, UniProt P10721); test: Inhibition of human KIT (I571 to D952 residues) expressed in bacterial expression system by KINOMEScan assay
# Sequence of Mast/stem cell growth factor receptor Kit (Homo sapiens, UniProt P10721) (P10721 whole entry, the tested form may be a part): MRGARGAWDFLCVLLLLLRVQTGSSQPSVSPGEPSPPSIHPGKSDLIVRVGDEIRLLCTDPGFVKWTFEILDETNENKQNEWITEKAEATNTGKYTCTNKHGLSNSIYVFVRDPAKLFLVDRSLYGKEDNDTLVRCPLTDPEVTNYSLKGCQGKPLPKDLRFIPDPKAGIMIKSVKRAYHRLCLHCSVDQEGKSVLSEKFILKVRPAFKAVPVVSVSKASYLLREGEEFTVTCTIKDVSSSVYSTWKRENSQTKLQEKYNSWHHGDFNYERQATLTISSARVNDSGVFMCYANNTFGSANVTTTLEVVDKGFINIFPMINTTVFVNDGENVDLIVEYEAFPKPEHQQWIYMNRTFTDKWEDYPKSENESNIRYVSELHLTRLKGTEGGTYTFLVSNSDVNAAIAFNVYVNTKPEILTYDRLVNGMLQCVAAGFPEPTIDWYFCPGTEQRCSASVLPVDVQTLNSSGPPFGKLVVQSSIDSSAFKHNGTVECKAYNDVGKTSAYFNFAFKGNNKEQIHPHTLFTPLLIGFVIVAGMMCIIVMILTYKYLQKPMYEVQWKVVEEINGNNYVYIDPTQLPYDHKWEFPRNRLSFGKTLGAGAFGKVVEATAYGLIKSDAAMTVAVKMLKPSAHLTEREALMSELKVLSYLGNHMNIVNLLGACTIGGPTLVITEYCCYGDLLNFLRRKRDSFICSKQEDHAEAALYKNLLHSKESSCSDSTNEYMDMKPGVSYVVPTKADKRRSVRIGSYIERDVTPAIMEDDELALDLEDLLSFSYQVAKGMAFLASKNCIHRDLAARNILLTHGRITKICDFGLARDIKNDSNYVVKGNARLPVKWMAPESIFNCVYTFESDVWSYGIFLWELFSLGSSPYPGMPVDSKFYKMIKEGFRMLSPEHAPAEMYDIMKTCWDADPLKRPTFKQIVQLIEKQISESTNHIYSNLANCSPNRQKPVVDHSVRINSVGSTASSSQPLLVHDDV
# [10] = target: T1, Mitogen-activated protein kinase 8; test: Inhibition of full length human MAPK8 (M1 to Q384 residues) expressed in mammalian expression system by KINOMEScan assay
# [11] = target: Mast/stem cell growth factor receptor Kit (Homo sapiens, UniProt P10721, T670I/V559D); test: Inhibition of human KIT (Y545 to D952 residues) V559D/T670I double mutant expressed in bacterial expression system by KINOMEScan assay
# cells = type: functional, cell-based; details: Homo sapiens, HEL 92.1.7, 36 h
# [12] = Antiproliferative activity against human Jurkat cells; type: functional, cell-based
# [13] = Antiproliferative activity against human KHYG cells after 48 hrs by CellTiter-Glo assay; type: functional, cell-based
# HEL 92.1.7 = test: Inhibition of colony formation in HEL 92.1.7 cells harboring JAK2 V617F mutant after 14 to 16 days; type: functional, cell-based; details: Homo sapiens
# Outline: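 HEL cells (200 cells/mL) mixed into methylcellulose semi-solid medium with inhibitor at various concentrations. Incubated 14-16 days, then colonies counted. Data given as mean ± SEM.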
# MOLM-14 [14] = test: Induction of apoptosis in human MOLM14 cells assessed as live cells at 0.75 uM after 48 hrs by Annexin-V FITC/propidium iodide staining based flow cytometry (reference value: 94 to 94.1%); type: functional
# Outline: (§2)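 MOLM-14 cells treated 48 h at the stated concentrations; doxorubicin as positive control. Stained with Annexin V-FITC and propidium iodide and analysed by flow cytometry (at least 10,000 events). Gated quadrants: Annexin V−/PI− viable, Annexin V+/PI− early apoptotic, Annexin V+/PI+ late apoptotic.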
# MOLM-14 [15] = test: Induction of apoptosis in human MOLM14 cells assessed as late apoptotic cells at 0.75 uM after 48 hrs by Annexin-V FITC/propidium iodide staining based flow cytometry (reference value: 2.1 to 2.2%); type: functional; outline: as §2
# MOLM-14 [16] = test: Induction of apoptosis in human MOLM14 cells assessed as early apoptotic cells at 1.5 uM after 48 hrs by Annexin-V FITC/propidium iodide staining based flow cytometry (reference value: 3.6 to 3.7%); type: functional
# MOLM-14 [17] = test: Induction of apoptosis in human MOLM14 cells assessed as late apoptotic cells at 1.5 uM after 48 hrs by Annexin-V FITC/propidium iodide staining based flow cytometry (reference value: 2.1 to 2.2%); type: functional
# MOLM-14 [18] = test: Induction of apoptosis in human MOLM14 cells assessed as necrotic cells at 1.5 uM after 48 hrs by Annexin-V FITC/propidium iodide staining based flow cytometry (reference value: 0.1%); type: functional
# MOLM-14 [19] = test: Induction of apoptosis in human MOLM14 cells assessed as live cells at 3 uM after 48 hrs by Annexin-V FITC/propidium iodide staining based flow cytometry (reference value: 94 to 94.1%); type: functional; outline: as §2
# MOLM-14 [20] = test: Induction of apoptosis in human MOLM14 cells assessed as necrotic cells at 3 uM after 48 hrs by Annexin-V FITC/propidium iodide staining based flow cytometry (reference value: 0.1%); type: functional; outline: as §2
# Sequence of Tyrosine-protein kinase JAK2 (O60674 whole entry, the tested form may be a part): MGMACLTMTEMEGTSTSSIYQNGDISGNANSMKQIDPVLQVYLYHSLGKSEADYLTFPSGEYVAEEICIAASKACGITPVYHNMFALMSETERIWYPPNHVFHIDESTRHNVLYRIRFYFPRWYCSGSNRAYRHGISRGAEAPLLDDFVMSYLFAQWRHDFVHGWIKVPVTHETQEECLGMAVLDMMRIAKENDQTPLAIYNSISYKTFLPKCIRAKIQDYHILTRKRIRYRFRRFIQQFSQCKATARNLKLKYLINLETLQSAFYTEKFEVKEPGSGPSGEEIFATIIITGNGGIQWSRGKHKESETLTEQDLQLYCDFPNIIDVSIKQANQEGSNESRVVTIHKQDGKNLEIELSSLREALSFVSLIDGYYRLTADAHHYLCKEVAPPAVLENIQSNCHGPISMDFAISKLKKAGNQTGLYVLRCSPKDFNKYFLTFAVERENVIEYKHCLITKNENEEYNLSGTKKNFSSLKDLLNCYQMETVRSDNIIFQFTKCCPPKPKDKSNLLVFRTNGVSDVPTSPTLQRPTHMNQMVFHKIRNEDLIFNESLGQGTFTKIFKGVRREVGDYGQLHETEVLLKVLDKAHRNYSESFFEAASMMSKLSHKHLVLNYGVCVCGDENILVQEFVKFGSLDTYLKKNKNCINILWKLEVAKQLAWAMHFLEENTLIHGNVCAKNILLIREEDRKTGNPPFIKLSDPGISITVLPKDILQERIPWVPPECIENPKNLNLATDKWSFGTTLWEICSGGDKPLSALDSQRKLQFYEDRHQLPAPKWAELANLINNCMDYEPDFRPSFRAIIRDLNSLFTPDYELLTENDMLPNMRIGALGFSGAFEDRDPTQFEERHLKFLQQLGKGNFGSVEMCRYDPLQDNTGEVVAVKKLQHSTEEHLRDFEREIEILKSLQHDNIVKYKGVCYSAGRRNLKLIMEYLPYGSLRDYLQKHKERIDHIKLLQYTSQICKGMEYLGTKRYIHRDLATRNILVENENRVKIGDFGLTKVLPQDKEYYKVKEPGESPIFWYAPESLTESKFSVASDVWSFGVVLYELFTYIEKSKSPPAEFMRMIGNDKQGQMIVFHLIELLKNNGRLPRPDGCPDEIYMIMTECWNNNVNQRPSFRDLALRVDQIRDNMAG
smiles,measurement,setting,value
O=C(CCCCCCOc1ccc2cc1COC/C=C/COCc1cccc(c1)-c1ccnc(n1)N2)NO,IC50,[1],0.0014 µM
same,IC50,Histone deacetylase 2,0.049 µM
same,IC50,[2],2.17 µM
same,inhibition,[3],1.3%
same,inhibition,[4],14%
same,IC50,Histone deacetylase 11,0.93 µM
same,Activity,[5],4.9%
same,Activity,[6],26%
same,IC50,[7],1.43 µM
same,IC50,[8],0.01 to 1 µM
same,IC50,[9],1 to 10 µM
same,IC50,[10],1 to 10 µM
same,IC50,[11],1 to 10 µM
same,IC50,cells,0.94 µM
same,IC50,[12],1.19 µM
same,IC50,[13],1.09 µM
same,inhibition,HEL 92.1.7,Dose-dependent effect
same,Activity,MOLM-14 [14],81.7%
same,Activity,MOLM-14 [15],5%
same,Activity,MOLM-14 [16],12.7%
same,Activity,MOLM-14 [17],13%
same,Activity,MOLM-14 [18],0.3%
same,Activity,MOLM-14 [19],29.9%
same,Activity,MOLM-14 [20],1.3%
